Measured values published in PMC9305987 (Nature cell biology, 2022).
Read-outs that look alike come from different tables or passages of the source.

How the values were obtained:
Irg1-KO RAW264.7 cells = assay: SDH inhibition, succinate and 5hmC in LPS-stimulated Irg1-KO macrophages; type: cell-based, mouse; settings: 3-NPA 1 mM, LPS-stimulated Irg1-KO RAW264.7
RAW264.7 cells [1] = assay: qRT-PCR of LPS-induced genes; type: cell-based, mouse
In short: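 Alternatively, cells got LPS for 2 h, then OI for 2 h, or LPS plus dimethyl-α-KG (0.5, 1, 2 mM). mRNA was measured by qRT-PCR with β-actin as housekeeping control. Nfkbiz data are means with S.D. of 3 independent experiments.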

[2] = test system: HEK293T cells overexpressing TET3; assay: Global 5hmC by dot-blot and LC-MS/MS in TET3-overexpressing cells; type: cell-based
In short: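 For dot-blot, genomic DNA was spotted on nitrocellulose, UV-crosslinked for 20 min, blocked in 5% milk, probed with anti-5hmC overnight at 4°C and HRP secondary, then scanned. Global 5hmC was also measured by LC-MS/MS, mean with S.D. of 3 independent experiments.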

[3] = test system: RAW264.7 mouse macrophages; assay: Intracellular ITA accumulation by LC-MS/MS; type: cell-based; settings: RAW264.7, dose-dependent
[4] = test system: TET2^CD mutant, i.e. R1896M or S1898F; assay: STD NMR binding to TET2^CD mutants; set-up: species or system human
[5] = test system: bone marrow-derived macrophages (BMDMs); assay: Global 5hmC quantification by LC-MS/MS in BMDMs; type: cell-based, mouse; settings: 0.5 mM OI or increased concentrations of ITA, 8 hours; for Reduction of global 5hmC: Tet2^+/+ BMDMs; for Effect on global 5hmC: Tet2^−/− BMDMs
LPS-induced sepsis = assay: Mouse model of LPS-induced sepsis; type: in vivo; settings: Tet2^−/− mice
peritoneal leukocytes = assay: Genomic 5hmC and 5mC in peritoneal leukocytes after i.p. ITA, LC-MS/MS; type: in vivo, mouse; settings: 50 mg/kg ITA i.p. prior to LPS 25 mg/kg
[6] = molecular target: recombinant human TET2^CD (Homo sapiens, UniProt Q6N021); assay: Saturation transfer difference; type: binding
In short: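 Spectra were run at 25°C, 700 MHz, cryoprobe, carrier on water. A 3-s saturation used a 50-ms EBurp2 pulse (0.75 ppm bandwidth) centred at 0.8 ppm for difference or −40 ppm for reference spectra.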

mTET2^CD = molecular target: T1, mTET2^CD (Mus musculus, UniProt Q4JK59); type: biochemical; settings: for Inhibition of mTET2^CD activity in presence of excess α-KG: fixed concentration of inhibitor, variable α-KG
T1 sequence (Q4JK59 1042-1912 limits assumed): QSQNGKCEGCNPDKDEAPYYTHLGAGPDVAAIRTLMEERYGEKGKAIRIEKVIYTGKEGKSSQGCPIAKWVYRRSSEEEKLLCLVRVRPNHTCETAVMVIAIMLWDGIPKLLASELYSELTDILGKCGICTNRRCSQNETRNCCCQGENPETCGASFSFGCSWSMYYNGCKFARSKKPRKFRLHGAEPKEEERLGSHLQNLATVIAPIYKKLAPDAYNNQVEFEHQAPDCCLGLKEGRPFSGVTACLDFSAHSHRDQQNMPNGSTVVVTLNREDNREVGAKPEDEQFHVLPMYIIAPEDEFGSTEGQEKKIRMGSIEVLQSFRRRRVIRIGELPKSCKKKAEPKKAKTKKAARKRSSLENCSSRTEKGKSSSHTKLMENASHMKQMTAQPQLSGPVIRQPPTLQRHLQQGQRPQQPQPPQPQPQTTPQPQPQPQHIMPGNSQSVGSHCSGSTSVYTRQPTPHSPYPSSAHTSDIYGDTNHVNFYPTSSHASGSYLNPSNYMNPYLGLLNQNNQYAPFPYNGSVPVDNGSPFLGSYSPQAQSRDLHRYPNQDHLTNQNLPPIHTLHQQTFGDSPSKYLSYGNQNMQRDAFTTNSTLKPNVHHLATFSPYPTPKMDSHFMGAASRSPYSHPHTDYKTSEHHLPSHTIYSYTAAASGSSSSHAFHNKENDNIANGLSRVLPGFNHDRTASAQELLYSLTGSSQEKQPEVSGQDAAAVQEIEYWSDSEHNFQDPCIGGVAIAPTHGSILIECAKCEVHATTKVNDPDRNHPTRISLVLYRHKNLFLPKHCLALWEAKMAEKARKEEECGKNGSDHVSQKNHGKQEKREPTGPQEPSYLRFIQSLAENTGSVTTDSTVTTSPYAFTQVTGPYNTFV

Tet2^+/+ BMDMs = assay: 5hmC mapping by hMeDIP-seq in BMDMs; type: cell-based, mouse; settings: 0.5 mM OI, 8 hours
[7] = test system: HEK293T cells overexpressing mTET2^CD; assay: Global 5hmC by immunofluorescence in TET2-overexpressing cells; type: cell-based; settings: for Effect on 5hmC: HEK293T overexpressing mTET2^CD
In short: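 TET2-overexpressing HEK293T cells were treated with OI alone or with rising amounts of dimethyl-α-KG. 5hmC immunofluorescence: Triton X-100 permeabilization, 2 N HCl denaturation for 30 min, Tris pH 8.5 neutralization, BSA block, anti-5hmC overnight at 4°C, fluorescent secondary, DAPI counterstain. Two independent experiments.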

[8] = test system: TET2-overexpressing HEK293T cells; assay: Global histone methylation markers by western blot; type: cell-based
RAW264.7 cells [9] = assay: Genomic 5hmC by IF staining in LPS-treated macrophages; type: cell-based, mouse; settings: LPS 12 hours then 1 mM for 12 hours
In short: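 RAW264.7 cells (DMEM, 10% FBS) were challenged with LPS for 12 h, then given dimethyl-α-KG (1 mM) for 12 h. Cells were permeabilized with 0.3% Triton X-100 for 15 min, DNA denatured with 2 N HCl for 30 min, and neutralized with 100 mM Tris-HCl pH 8.5. Staining used 3% BSA block, anti-5hmC at 4°C overnight, Alexa Fluor 594 secondary for 1 h, and DAPI, then fluorescence microscopy.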

## O=C(O)CC[N+](=O)[O-] [3-NPA, 3-nitropropionic acid]
Irg1-KO RAW264.7 cells
  Effect on global 5hmC: little effect
  Intracellular accumulation of succinate: ≤ 1.5 mM

## C=C(CC(=O)O)C(=O)O [ITA, itaconic acid]
RAW264.7 cells [1]; unmodified ITA 3 mM, Tet2-WT vs Tet2-KO
  Suppression of LPS-induced chemokine and cytokine genes upon Tet2 deletion: completely abolished by Tet2 deletion
[2]
  Effect on global 5hmC: decreased global 5hmC
[3]
  Time to intracellular accumulation of ITA: < 30 s
[4]
  Binding to TET2^CD mutants R1896M or S1898F (STD NMR): abolish the binding
[5]
  Reduction of global 5hmC: ≤ 95%
  Effect on global 5hmC: little effect
LPS-induced sepsis
  Anti-inflammatory and protective effects: not observed
Peritoneal leukocytes
  5mC in peritoneal leukocytes: unaffected
Peritoneal leukocytes; 2 hours post LPS
  Reduction of 5hmC in peritoneal leukocytes: ≤ 36%
[6]
  Binding to recombinant human TET2^CD (STD NMR): bound directly
[6]; competition with α-KG
  ITA-TET2^CD binding in presence of α-KG (STD NMR): blocked by α-KG
mTET2^CD
  IC50: 171 µM
  Inhibition of mTET2^CD activity in presence of excess α-KG: overcome dose-dependently by excess α-KG

## O=C(O)CC[C@H](O)C(=O)O [L-2-HG]
mTET2^CD
  Inhibition of mTET2^CD activity in presence of excess α-KG: overcome dose-dependently by excess α-KG

## C=C(CC(=O)OCCCCCCCC)C(=O)O [OI, octyl-ITA]
RAW264.7 cells [1]; LPS-stimulated Tet2-KO cells
  Nfkbiz mRNA expression: failed to affect
RAW264.7 cells [1]; Tet2-WT, LPS 2 hours then OI 2 hours
  LPS-induced mRNA expression of Nfkbiz, Il-6, Cxcl9/10/11: hindered
[2]
  Effect on global 5hmC: decreased global 5hmC
[3]
  Time to intracellular accumulation of ITA: < 30 s
Tet2^+/+ BMDMs
  5hmC by hMeDIP-seq: decreased 5hmC at both promoters and intragenic regions
[5]
  Reduction of global 5hmC: ≤ 95%
  Effect on global 5hmC: little effect
[7]
  Effect on 5hmC: dose-dependently reduced 5hmC
[8]
  Effect on global histone methylation: no detectable effect

## CCCCCCCCOC(=O)[C@@H](O)CCC(=O)O [Octyl-L-2HG]
[7]
  Effect on 5hmC: dose-dependently reduced 5hmC

## COC(=O)CCC(=O)C(=O)OC [dimethyl-α-KG]
RAW264.7 cells [1]; LPS-stimulated Tet2-WT but not Tet2-KO cells
  Nfkbiz mRNA: further increase
RAW264.7 cells [9]
  Effect on 5hmC in LPS-treated cells: restored 5hmC
[7]; increasing amount, together with OI
  Effect on OI-induced 5hmC reduction: reversed

## O=C(O)/C=C/C(=O)O [fumarate]
mTET2^CD; read-out: IC50 toward mTET2^CD catalytic activity, 0.1 mM α-KG, 37°C 30 min
  IC50: > 5000 µM

## NC(=O)CC[C@H](N)C(=O)O [glutamine]
[6]
  Binding to recombinant human TET2^CD (STD NMR): not

## α-ketoglutarate [α-KG]
[4]; R1896M mutation, not S1898F
  Binding to TET2^CD R1896M mutant (STD NMR): weakens the binding
